The values below come from ChEMBL document CHEMBL3091326, “Design, synthesis, and evaluation of curcumin-derived arylheptanoids for glioblastoma and neuroblastoma cytotoxicity” (Bioorg Med Chem Lett, 2013).

Structures are written as SMILES.

One data set concerns SK-N-FI. Kind of data set: Cytotoxicity against human SK-N-FI cells after 5 days by methylene blue staining assay. Format: functional, cell-based. The note with it: 120 h. The essentials:
(§1)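 Cells exposed in triplicate to vehicle or increasing compound concentrations; survival read 5 days post-exposure. Cell mass quantified by methylene blue staining, dye solubilized in 0.1N HCl, absorbance at 610nm. Mean and standard deviation; significance vs media control by Dunnett's multiple comparisons test. IC50 derived from dose-response data.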

The next data set relates to SK-N-SH. Kind of data set: Cytotoxicity against human SK-N-SH cells after 5 days by methylene blue staining assay. The class given is functional, cell-based. The note with it: 120 h. The essentials: as §1
Data set [1] can be described thus: Cytotoxicity against human U87MG cells after 5 days by methylene blue staining assay. Conditions: U-87 MG, 120 h. Format: functional, cell-based, U-87MG ATCC. The essentials: as §1
A short description of data set [2]: Cytotoxicity against human CD34-positive blood stem/progenitor cells at 0.3 to 30 uM after 10 to 14 days by inverted light microscopic analysis. The class given is cell-based. The essentials: (§2)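 Human CD34+ progenitor cells isolated from umbilical cord blood, treated in triplicate at 0.3, 3.0 and 30 µM in colony-forming unit assays. Progenitor cell (colony) frequency determined after 14 days; compared against control.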

A short description of data set [3]: Cytotoxicity against p53-knockdown human U87MG cells after 5 days by methylene blue staining assay. Format: functional, cell-based, U-87MG ATCC. The note with it: U-87 MG, 120 h. The essentials: as §1
Data set [4] can be described thus: Cytotoxicity against human U87MG cells expressing sh-GFP after 5 days by methylene blue staining assay. Format: functional, cell-based, U-87MG ATCC. Conditions: U-87 MG, 120 h. The essentials: as §1
Data set [5] is described as follows: Cytotoxicity against human CD34-positive blood stem/progenitor cells at 30 uM after 10 to 14 days by inverted light microscopic analysis relative to control. The class given is cell-based. The essentials: as §2

Regarding `COc1cc(/C=C/C(=O)CC(=O)/C=C/c2ccc(O)c(OC)c2)ccc1O` [CURCUMIN], the IC50 – broadly, the point on the concentration scale where inhibition reaches its midpoint – came out at 11.3 µM in the data set with SK-N-FI, 6.4 µM in the data set with SK-N-SH and 8.1 µM in data set [1].

Consider `COc1cc(OC)c(C(C#CCCc2ccc(O[Si](C)(C)C(C)(C)C)cc2)CC(=O)c2ccc(O)cc2)c(OC)c1` (centres undefined), for which the 50% inhibitory concentration (IC50) with SK-N-FI was found to be 31.1 µM; with SK-N-SH, 18.1 µM; in data set [3], 7 µM; in data set [1] it was 7.5 µM; in data set [4] it was 7 µM. The Activity entry in data set [2] is recorded as “Non-toxic”.

In the case of `COc1cc(OC)c(C(C#CCCc2ccc(O[Si](C)(C)C(C)(C)C)cc2)CC(=O)c2ccc(O[Si](C)(C)C(C)(C)C)cc2)c(OC)c1` (centres undefined), the values for the 50% inhibitory concentration (IC50) (in the data set on SK-N-FI; in the data set on SK-N-SH; in data set [1]) were over 100 µM, 48.8 µM and 19.1 µM, respectively.

`COc1cc(OC)c(C(C#CCCc2ccc(O[Si](C)(C)C(C)(C)C)cc2)CC(=O)c2ccc(OC(C)=O)cc2)c(OC)c1` (centres undefined): the Activity in data set [5] is 20%; in data set [2], “Non-toxic”. In addition, the IC50 in the data set with SK-N-FI turned out to be 22.1 µM; with SK-N-SH it was 11.7 µM; in data set [3], 7 µM; in data set [1], 8 µM; in data set [4], 6.9 µM.
